Reference: publication PMC12690603 (Chemical Science, 2025)
Non-standard residues stand in square brackets, D forms with d. No end group written: not given here. βAla = NCCC(=O)O

Legend:
Type in all cases: biochemical
human SETD7 [1] = biological target: T1, human SETD7 (Homo sapiens, UniProt Q8WTS6); experiment: SETD7-catalysed methylation of H3 peptides, conversion by MALDI-TOF MS; conditions: SAM 30 µM; for methylation by SETD7 (conversion to methylated product): 13-mer peptide 10 µM, MALDI-TOF MS; for methylation by SETD7 in time-course: within 30 min
T1 sequence (Q8WTS6 1-366): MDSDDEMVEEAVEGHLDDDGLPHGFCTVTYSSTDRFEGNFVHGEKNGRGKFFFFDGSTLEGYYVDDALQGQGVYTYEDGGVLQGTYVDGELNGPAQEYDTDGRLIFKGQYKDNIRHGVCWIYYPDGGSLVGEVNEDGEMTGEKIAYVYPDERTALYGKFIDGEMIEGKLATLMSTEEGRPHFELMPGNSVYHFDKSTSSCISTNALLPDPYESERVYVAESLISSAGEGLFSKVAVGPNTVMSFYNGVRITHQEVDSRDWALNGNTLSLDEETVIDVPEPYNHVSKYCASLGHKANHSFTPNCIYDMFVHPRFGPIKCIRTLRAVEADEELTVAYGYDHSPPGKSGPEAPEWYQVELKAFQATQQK
Outline: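 Recombinant human SETD7 (100 nM, 500 nM or 1 µM) was incubated with stapled or linear H3 peptide (10 µM) and SAM (30 µM) in 50 mM HEPES, 0.1 mM EDTA, 1 mM DTT, pH 8, at 37 °C with shaking at 750 rpm. Reactions were quenched with 10% (v/v) TFA at set times. Methylation (+14 Da) was measured by MALDI-TOF MS. % conversion came from peak areas. n = 2, standard deviations.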

human SETD1A = experiment: SETD1A-catalysed methylation of 21-mer H3 peptides; conditions: 21-mer peptide 2 µM, SETD1A 1 µM, SAM 100 µM, pH 8.6, 37 °C, 3 h, n = 2
human SETD7 [2] = biological target: T1, human SETD7; experiment: Steady-state kinetics of SETD7-catalysed methylation; conditions: for K m / k cat: peptide 1–150 µM, SETD7 50–300 nM, 10 or 20 min, MALDI-TOF MS, mean ± SD, SD; for K m / k cat / k cat/Km: SAM 30 µM, 37 °C, n = 3; for fold increase of kcat/Km compared to linear H3K4 (1): steady-state kinetics, relative to peptide 1; for k cat/Km: steady-state
Outline: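 Recombinant human SETD7 (50–300 nM) added to start reactions containing H3 peptide (1–150 µM series) and SAM (30 µM). Incubated at 37 °C for 10 or 20 min with shaking, then quenched. MALDI-TOF MS was the read-out, with % methylation from integrated […] peak areas. Three independent experiments, SD. kcat/Km values were compared with the linear H3K4 reference peptide.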

[3] = SETD7 500 nM, 50 mM HEPES, 0.1 mM EDTA, 1 mM DTT, pH 8.0, 37 °C, 1 h, n = 2
[4] = SETD7 100 nM, peptide 10 µM, 37 °C, n = 2

Substance | methylation by SETD7 (conversion to methylated product) (human SETD7 [1]; SETD7 100 nM, 37 °C, 1 h) | K m (human SETD7 [2]) | k cat (human SETD7 [2]) | fold increase of kcat/Km compared to linear H3K4 (1) (human SETD7 [2]) | k cat/Km (human SETD7 [2]) | methylation by SETD7 (conversion to methylated product) (human SETD7 [1]; SETD7 1 µM, 37 °C, 3 h) | also measured
21-mer H3K4: longer linear H3K4 substrate peptide, residues 1–21 [reference compound] |  |  |  |  |  |  | methylation by SETD7 (human SETD7 [1]; 21-mer peptide (residues 1–21) 10 µM, SETD7 500 nM, 37 °C, 3 h, n = 2): ~88%; dimethylated product by SETD1A (human SETD1A): ~9%
ARTKQDARKSTGG (also: sidechain bridge or staple (positions not given here)) [Peptide 5] | ~10% | 12.5 ± 2.77 µM | 0.031 ± 0.00233 s⁻¹ | 10 fold | 2500 M⁻¹ s⁻¹ |  | methylation by SETD7 (conversion to methylated product) (human SETD7 [1]; [3]): fully converted to methylated product
ARTKQEARKSTGG (also: sidechain bridge or staple (positions not given here)) [Peptide 4] |  |  |  |  |  |  | methylation by SETD7 (conversion to methylated product) (human SETD7 [1]; [3]): ~63%
ARTKQTARKSTGG [Peptide 1, reference compound] |  | 61.6 ± 12.6 µM | 0.014 ± 0.0013 s⁻¹ |  | 233 M⁻¹ s⁻¹ |  | methylation/turnover in time-course at low enzyme concentration (in words) (human SETD7 [1]; SETD7 100 nM, peptide 10 µM, 37 °C, time-course): lack of H3K4 (1) methylation; methylation by SETD7 (conversion to methylated product) (human SETD7 [1]; [3]): ~56%
AzaRTKQPraARKSTGG (sidechain bridge or staple) [Peptide 3] |  | 36.2 ± 7.54 µM | 0.0598 ± 0.0065 s⁻¹ | 7 fold | 1650 M⁻¹ s⁻¹ | ~95% | 
CRTKQCARKSTGG (also: sidechain bridge or staple (positions not given here)) [Peptide 2] |  |  |  |  |  | ~86% | 
D-ARTKQEARKSTGG (sidechain bridge or staple) [Peptide 6] | ~89% | 10.4 ± 1.88 µM | 0.23 ± 0.014 s⁻¹ | 97 fold | 22200 M⁻¹ s⁻¹ |  | methylation by SETD7 in time-course (human SETD7 [1]; [4]): ~90%
FRTKQEARKSTGG (also: sidechain bridge or staple (positions not given here)) [Peptide 9] | ~62% | 34.6 ± 9.78 µM | 0.0493 ± 0.00517 s⁻¹ | 6 fold | 1430 M⁻¹ s⁻¹ |  | 
GGRTKQEARKSTGG (also: sidechain bridge or staple (positions not given here)) [Peptide 13] |  |  |  |  |  | ~91% | 
GRTKETARKSTGG (also: sidechain bridge or staple (positions not given here)) [Peptide 14] |  |  |  |  |  | < 5% | 
GRTKQEARKSTGG (also: sidechain bridge or staple (positions not given here)) [Peptide 7] | ~96% | 1.84 ± 0.27 µM | 0.046 ± 0.00283 s⁻¹ | 110 fold | 25000 M⁻¹ s⁻¹ |  | methylation by SETD7 in time-course (human SETD7 [1]; [4]): ~90%
GRTKQEARKSTGG [Peptide 16] |  |  |  |  |  | ~40% | 
GRTKQTERKSTGG (also: sidechain bridge or staple (positions not given here)) [Peptide 15] |  |  |  |  |  | ~11% | 
RTKQEARKSTGG (also: sidechain bridge or staple (positions not given here)) [Peptide 12] |  |  |  |  |  | ~75% | 
VRTKQEARKSTGG (also: sidechain bridge or staple (positions not given here)) [Peptide 8] | ~64% | 34.1 ± 7.76 µM | 0.0423 ± 0.00433 s⁻¹ | 5 fold | 1230 M⁻¹ s⁻¹ |  | 
[βAla]RTKQEARKSTGG (also: sidechain bridge or staple (positions not given here)) [Peptide 11] | ~48% | 17.7 ± 3.15 µM | 0.0495 ± 0.00317 s⁻¹ | 12 fold | 2830 M⁻¹ s⁻¹ |  | 
